OX1R antag-1 – antagonists of human orexin 1 receptor (OX1R); Orexin/Hypocretin receptor type 1 (Homo sapiens), O43613; OX1R-expressing cells, FRET antagonist read-out; inhibition, % at 6.6 µM; 330,000 compounds, 1.8% hits; AID 485270, 2010; in the data active = inhibition mostly above about 38%, no sharp cut-off; inactive = mostly below about 40%;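 note: 0% = agonist challenge alone and 100% = reference antagonist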
Target sequence (O43613 whole entry, looked up): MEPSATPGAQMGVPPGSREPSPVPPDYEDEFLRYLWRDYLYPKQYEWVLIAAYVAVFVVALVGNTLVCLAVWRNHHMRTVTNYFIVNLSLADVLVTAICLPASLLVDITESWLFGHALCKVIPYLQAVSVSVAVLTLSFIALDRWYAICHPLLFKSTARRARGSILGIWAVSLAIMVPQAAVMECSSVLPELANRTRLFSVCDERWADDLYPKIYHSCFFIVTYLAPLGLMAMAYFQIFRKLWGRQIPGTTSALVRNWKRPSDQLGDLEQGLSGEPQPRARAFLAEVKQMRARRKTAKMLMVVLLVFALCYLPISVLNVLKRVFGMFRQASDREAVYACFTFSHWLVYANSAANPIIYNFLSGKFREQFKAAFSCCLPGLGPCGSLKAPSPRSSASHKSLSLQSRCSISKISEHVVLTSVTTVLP
CHO parental Ca – ATP-evoked calcium signal inhibitors, parental CHO, primary screen, counter-screen for OX1R antagonist project, cell-based, fluorescence, Fluo-8 calcium dye. AID 463079, 2010. inhibition, % at 5.6 µM. parental CHO-K1, ATP-induced calcium, Fluo-8 fluorescence. 330,000 compounds, 0.63% hits;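 active = inhibition above that plate's mean sample inhibition plus 3 SD, cut at about 26% in these data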;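 note: 0% = ATP-challenged DMSO wells and 100% = DMSO wells without ATP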
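material = parental CHO cells | also added = ATP as calcium-mobilizing challenge | dosing = single point at 5.6 µM | detection = intracellular calcium via Fluo-8 no-wash fluorescent dye | read-out = % inhibition | benchmarks = low control ATP plus DMSO, high control DMSO only | repeats = one well per compound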
OX1R antag-2 – OX1R (HCRTR1) antagonists, primary screen, fluorescence, CHO/OX1R cells, Fluo-8 calcium, orexin A; 330,000 compounds, 0.43% hits; inhibition, % at 5 µM; Fluo-8 calcium fluorescence; AID 434989, 2010;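 active = inhibition above its plate's threshold, mean inhibition of all tested compounds on the plate plus 3 SD, cut at about 37% in these data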;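 note: 0% = orexin A challenge wells and 100% = SB-334867-A antagonist wells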
GalR3 antagonist – GalR3 antagonists in HEK293 cells, primary screen, cell-based, fluorescence readout; HEK293 GalR3-CNG cAMP membrane potential fluorescence; galR3 body fused to GalR1 C-terminus; inhibition, % at 3 µM; 360,000 compounds, 0.44% hits; AID 651719, 2012;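 active = inhibition above the screen-wide average plus 3 SD, cut at about 13% in these data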;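 note: forskolin and galanin both at EC90 stimulate the cells; cAMP rise reported by CNG channel membrane potential dye signal; 0% = forskolin plus galanin with DMSO and 100% = forskolin alone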
GPR7 antag – GPR7 receptor antagonists, primary screen, cell-based, fluorescence, single concentration. Neuropeptides B/W receptor type 1 (Homo sapiens), P48145. 290,000 compounds, 1.1% hits. GPR7-expressing cells, fluorescence antagonist assay. inhibition, % at 4.4 µM; in the data active = inhibition above about 16%, passing the limit was not always enough;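 note: cells stimulated with the agonist NPW; 0% = agonist with vehicle and 100% = vehicle without agonist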
GPR7 antag conf – GPR7 receptor antagonists, confirmation, cell-based, fluorescence, single concentration. inhibition, % at 4.4 µM. GPR7-expressing cells, calcium fluorescence antagonist mode. shares compounds with GPR7 antag. 2,400 compounds, 52% hits; in the data active = inhibition above about 24%;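 note: stimulated with the GPR7 agonist NPW; 0% = agonist plus vehicle and 100% = vehicle alone without agonist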
MCHR1 antag – MCHR1 antagonists in cells, counter-screen for GPR7 antagonist project, cell-based, fluorescence, human; shares compounds with GPR7 antag; MCHR1-expressing cells, fluorescence antagonist assay; inhibition, % at 4.4 µM; 2,400 compounds, 62% hits; AID 2148, 2009; in the data active = inhibition above about 22%;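 note: 0% = vehicle with agonist and 100% = vehicle without agonist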
Starred values were filed as active, the others as inactive; nt = not tested or not shown. This is a sample that favours compounds with a hit; in the whole collection about 3.1% have one here.

SMILES	OX1R antag-1	CHO parental Ca	OX1R antag-2	GalR3 antagonist	GPR7 antag	GPR7 antag conf	MCHR1 antag
Cc1cccc2cc3c(nc12)SC(=NCC1CCCO1)N(Cc1ccco1)C3 (centres undefined)	31	-31	-35	nt	22*	13	60*
COc1cc(-c2n[nH]c(=S)n2/N=C/c2cccn2C)cc(OC)c1OC	2	29	77*	-2	80*	88*	74*
CC(=O)Nc1ccc(S(=O)(=O)N2CCc3cc4c(cc3C2)OCCCO4)cc1	24	21	-3	3	29*	15	37*
CC(C)c1ccc(CC(=O)N2CCC2(C)C(=O)NCC(C)(C)C)cc1 (centres undefined)	nt	nt	nt	-7	nt	nt	nt
CCN(CC)S(=O)(=O)c1cc(C(=O)OCC(=O)NC(=O)c2cccn2C)ccc1C	19	-12	-22	-1	2	nt	nt
CC[C@]12c3[nH]c4cc(-c5ccco5)ccc4c3CCN1C(=O)[C@@H](CC(=O)NC/C=C(\C)CCC=C(C)C)C[C@@H]2C(=O)N1CCN(C(=O)C2CC2)CC1	5	-17	34	4	nt	nt	nt
CCCCCCCCCCOC(=O)Cn1c(COc2ccccc2OC)[n+](C)c2ccccc21	32	84*	77*	4	53*	98*	107*
Cc1ccc(-c2cc(N)n(-c3ccc(F)cc3)n2)cc1	10	-4	-5	1	12	nt	nt
Cc1ccc(C2CC(c3ccc(F)cc3)Nc3nc(N)nn32)cc1 (centres undefined)	7	1	2	3	21*	21	8
CCOC(=O)C1(C)CCCN(C(=O)c2cc(F)ccc2C)C1 (centres undefined)	nt	nt	nt	-7	nt	nt	nt
CCN1C(=O)C(c2ccc(O)cc2)(c2ccc(O)cc2)c2ccccc21	18	-5	-1	0	-11	nt	nt
Cc1ccc(Cc2nc(-c3ccncc3)no2)cc1	11	-8	-18	-1	24*	12	28*
O=C(CN1C2=NCCN2c2ccccc21)C12CC3CC(CC(C3)C1)C2	8	-22	10	-9	42*	40*	32*
Cc1cccc2sc(N(CCCN(C)C)C(=O)CCc3ccccc3)nc12	9	12	-12	-2	23*	61*	56*
Cn1nnnc1SCCNCC#Cc1ccccc1	18	-8	-14	-6	26*	8	4
Cc1cccc2c1NC(=O)C2(c1ccc(O)cc1)c1ccc(O)cc1	24	4	8	1	67*	79*	49*
CCN(Cc1ccncc1)C(=O)Cc1cccs1	4	-8	-9	-10	-4	nt	nt
FC(F)(F)c1nc(-c2ccncc2)ncc1-c1nnnn1-c1ccccc1	15	-23	-10	-2	-7	nt	nt
Cc1cccn2c(CN(C)C3CCOC3)c(C(=O)N3CCCCC3)nc12 (centres undefined)	12	-15	-23	-6	-2	nt	nt
COc1ccc(C=O)cc1COc1ccc([N+](=O)[O-])c(C)c1	20	-10	-16	11	23*	49*	44*
C=CCN1C(=O)c2ccc(C(=O)N(C)CC(=O)Nc3c(C)cccc3C)cc2C1=O	25	-7	-19	2	nt	nt	nt
COC(=O)CNC(c1ccccc1)c1cc(C)ccc1NC(=O)CNC(=O)OCc1ccccc1 (centres undefined)	30	-27	-33	-8	39*	29*	18
CCOCCCNCC(O)c1ccccc1 (centres undefined)	22	-5	-10	-2	-7	nt	nt
Cc1ccc(C2(CCNC(C)c3cccs3)CCOC(C(C)C)C2)cc1 (centres undefined)	nt	nt	nt	-9	10	nt	nt
COC(=O)c1ccc(CSCc2ccc(C#N)cc2)cc1	4	10	-14	nt	48*	55*	56*
SMILES	OX1R antag-1	CHO parental Ca	OX1R antag-2	GalR3 antagonist	GPR7 antag	GPR7 antag conf	MCHR1 antag
Cc1ccc(OCC(O)Cn2c(=N)n(Cc3ccccc3)c3ccccc32)cc1 (centres undefined)	0	10	13	-10	33*	37*	61*
COC(=O)c1cccc(NC(=O)c2cnccn2)c1	nt	nt	nt	-9	24*	8	1
COc1cccc(OC)c1C(=O)NC(=S)Nc1ccc2oc(-c3ccncc3)nc2c1	26	-11	-23	-7	-2	nt	nt
COc1ccccc1-c1ccc(SCc2cccc(F)c2)nn1	25	-8	-9	-2	29*	36*	56*
Cc1cccc(N(CC(=O)N2CCCC2)S(=O)(=O)c2ccccc2)c1	6	-9	-15	-4	23*	-11	1
C[C@@H]1COc2cc(N3CCCCC3)ccc2S(=O)(=O)N1	nt	nt	nt	3	nt	nt	nt
O=C1/C(=C\c2cc([N+](=O)[O-])ccc2O)SC(=S)N1Cc1ccc(Cl)cc1	32	62*	68*	-9	35*	47*	86*
O=C(Nc1cccc2[nH]c([C@H]3C[C@H](O)[C@@H](CO)O3)nc12)NC(c1ccccc1)c1ccccc1	nt	nt	nt	3	nt	nt	nt
CCn1c(NC(=O)c2ccc(C)cc2)c2ccccc2nc1=O	4	-11	-31	6	32*	-6	-10
CCCN(CCC)S(=O)(=O)c1ccc(N2CCCC2=O)c([N+](=O)[O-])c1	38	4	-11	2	-3	nt	nt
CC(O)CNCCCOc1ccc(Cl)cc1C(C)(C)C (centres undefined)	1	-7	-14	-7	21*	38*	45*
Cc1ccc(OCC(=O)NCCNC(=O)c2cccnc2)cc1C	15	4	-9	-7	-20	nt	nt
CCc1ccc(OCC(=O)Nc2ccc3c(c2)COC3=O)cc1	9	10	2	-3	36*	21	37*
COc1ccc(-c2cc(C)no2)cc1S(=O)(=O)N1CCOc2ccccc21	17	-13	0	-2	23*	13	18
O=C(NCC1CCCN(C(=O)NCc2ccccc2)C1)c1ccc2c(c1)OCO2 (centres undefined)	6	-19	-48	-5	-1	nt	nt
Cn1nnnc1SCC(=O)Nc1cc(C(F)(F)F)ccc1N1CCOCC1	12	-15	-18	-4	-1	nt	nt
CCOC(=O)C1=C(C(=O)OCC)C2N(Cc3ccc(C(F)(F)F)cc3)c3ccccc3[C@@]23C[C@@H](C(=O)OC)N(S(=O)(=O)c2ccc(OC)cc2)C3=N1 (some centres undefined)	nt	nt	nt	-6	nt	nt	nt

Screening results: PubChem BioAssay, The Scripps Research Institute Molecular Screening Center
